# From ChEMBL document CHEMBL3526070, “Mass balance study of [¹⁴C]eribulin in patients with advanced solid tumors” (Drug Metab Dispos, 2012)
# What was measured:
# [1] = Drug excretion in cancer patient urine at 80 uCi, iv administered as bolus infusion for 2 to 5 mins after 312 hrs by liquid scintillation counting; type: ADME, organism-based; details: human, in vivo
# Procedure, shortened: (§1)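 Patients had one ~2 mg (~80 µCi) 14C-eribulin IV bolus over 2-5 min. Urine was pooled over 6 h periods to 48 h, then every 24 h. All faeces were collected and homogenised. Collection ran to day 8, or longer until daily recovery was <1% of administered activity (faeces up to 312 h). Faeces were solubilised and decolourised, then LSC counted with quench correction, as percentage of administered activity.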
# [2] = Drug excretion in cancer patient feces at 80 uCi, iv administered as bolus infusion for 2 to 5 mins after 312 hrs by liquid scintillation counting; type: ADME, organism-based; details: human, in vivo; procedure, shortened: as §1
# [3] = Drug excretion in cancer patient urine at 80 uCi, iv administered as bolus infusion for 2 to 5 mins after 168 hrs by liquid scintillation counting; type: ADME, organism-based; details: human, in vivo; procedure, shortened: as §1
# [4] = Drug excretion in cancer patient feces at 80 uCi, iv administered as bolus infusion for 2 to 5 mins after 168 hrs by liquid scintillation counting; type: ADME, organism-based; details: human, in vivo; procedure, shortened: as §1
# Homo sapiens [5] = test: Toxicity against cancer patient assessed as mortality at 80 uCi, iv administered as bolus infusion for 2 to 5 mins; type: organism-based; details: in vivo
# Homo sapiens [6] = test: Toxicity against cancer patient assessed as severe adverse event at 80 uCi, iv administered as bolus infusion for 2 to 5 mins; type: organism-based; details: in vivo
# Homo sapiens [7] = test: Cmax in cancer patient plasma assessed as total radioactivity at 2 mg, iv administered as bolus infusion for 2 to 5 mins by LC-MS/MS analysis/liquid scintillation counting; type: ADME, organism-based; parameters: dose 2 mg, route intravenous; details: in vivo
# Procedure, shortened: (§2)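 Six patients with advanced solid tumours got one ~2 mg (~80 µCi) 14C-eribulin IV bolus over 2-5 min. Venous blood was drawn into lithium heparin pre-dose, at end of infusion and 5 min-168 h after, then spun 2,000 g, 4 °C, 15 min. Plasma was counted in duplicate by LSC with quench correction. Non-compartmental analysis; dose-normalised values use actual administered dose.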
# Homo sapiens [8] = test: Terminal half life in cancer patient assessed as total radioactivity at 2 mg, iv administered as bolus infusion for 2 to 5 mins by LC-MS/MS analysis/liquid scintillation counting; type: ADME, organism-based; details: in vivo; procedure, shortened: as §2
# Homo sapiens [9] = test: AUC (0 to t) in cancer patient assessed as total radioactivity at 2 mg, iv administered as bolus infusion for 2 to 5 mins by LC-MS/MS analysis/liquid scintillation counting; type: ADME, organism-based, Plasma; details: in vivo; procedure, shortened: as §2
# Homo sapiens [10] = test: AUC (0 to infinity) in cancer patient assessed as total radioactivity at 2 mg, iv administered as bolus infusion for 2 to 5 mins by LC-MS/MS analysis/liquid scintillation counting; type: ADME, organism-based, Plasma; parameters: dose 2 mg, time infinity, route intravenous; details: in vivo; procedure, shortened: as §2
# Homo sapiens [11] = test: Dose-normalized Cmax in cancer patient plasma assessed as total radioactivity at 2 mg, iv administered as bolus infusion for 2 to 5 mins by LC-MS/MS analysis/liquid scintillation counting; type: ADME, organism-based; details: in vivo; procedure, shortened: as §2
# Homo sapiens [12] = test: Dose-normalized AUC (0 to t) in cancer patient plasma assessed as total radioactivity at 2 mg, iv administered as bolus infusion for 2 to 5 mins by LC-MS/MS analysis/liquid scintillation counting; type: ADME, organism-based; details: in vivo; procedure, shortened: as §2
# Homo sapiens [13] = test: Dose-normalized AUC (0 to infinity) in cancer patient plasma assessed as total radioactivity at 2 mg, iv administered as bolus infusion for 2 to 5 mins by LC-MS/MS analysis/liquid scintillation counting; type: ADME, organism-based; details: in vivo; procedure, shortened: as §2
# [14] = Clearance in cancer patient at 2 mg, iv administered as bolus infusion for 2 to 5 mins by LC-MS/MS analysis; type: ADME, organism-based; details: human, in vivo
# Procedure, shortened: (§3)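 Six patients with advanced solid tumours received a single ~2 mg (~80 µCi) 14C-eribulin IV bolus over 2-5 min. Plasma was sampled from pre-dose to 168 h after end of infusion, using lithium-heparin tubes centrifuged at 4 °C. Eribulin was quantified by validated LC-MS/MS (m/z 730→712) and corrected ×2.03 for total eribulin. CL, CLr and Vz came from non-compartmental analysis. Values are mean ± SD, n=6.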
# [15] = Renal clearance in cancer patient at 2 mg, iv administered as bolus infusion for 2 to 5 mins by LC-MS/MS analysis; type: ADME, organism-based, Kidney; details: human, in vivo; procedure, shortened: as §3
# Homo sapiens [16] = test: Apparent volume of distribution in the terminal phase in cancer patient at 2 mg, iv administered as bolus infusion for 2 to 5 mins by LC-MS/MS analysis; type: ADME, organism-based; details: in vivo; procedure, shortened: as §3
# Homo sapiens [17] = test: Dose-normalized Cmax in cancer patient plasma at 2 mg, iv administered as bolus infusion for 2 to 5 mins by LC-MS/MS analysis/liquid scintillation counting; type: ADME, organism-based; details: in vivo
# Procedure, shortened: (§4)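 Single ~2 mg (~80 µCi) 14C-eribulin IV bolus over 2-5 min in 6 cancer patients; actual doses were 1.75-3.01 mg. Plasma eribulin was measured by LC-MS/MS and total radioactivity by liquid scintillation counting with quench correction. Cmax, AUC0-t and AUC0-∞ came from non-compartmental analysis and were divided by the actual dose. TRA AUC0-∞ used n=5.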
# Homo sapiens [18] = test: Dose-normalized AUC (0 to t) in cancer patient plasma at 2 mg, iv administered as bolus infusion for 2 to 5 mins by LC-MS/MS analysis/liquid scintillation counting; type: ADME, organism-based; details: in vivo; procedure, shortened: as §4
# Homo sapiens [19] = test: Dose-normalized AUC (0 to infinity) in cancer patient plasma at 2 mg, iv administered as bolus infusion for 2 to 5 mins by LC-MS/MS analysis/liquid scintillation counting; type: ADME, organism-based; details: in vivo; procedure, shortened: as §4
# Homo sapiens [20] = test: Drug excretion in cancer patient treated with [14C]eribulin acetate at 2 mg, iv administered as bolus infusion for 2 to 5 mins after 312 hrs by LC-MS/MS analysis; type: ADME, organism-based; details: in vivo
# Procedure, shortened: (§5)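 Patients got a ~2 mg (~80 µCi) 14C-eribulin IV bolus over 2-5 min. Urine was collected in 6 h periods to 48 h, then in 24 h periods. All faeces were collected and homogenised until daily recovery was <1% of dose; four patients continued to 312 h. Unchanged eribulin was measured by LC-MS/MS (faeces 0.1–25 µg/g) and total radioactivity by LSC. Results are % of the administered dose, mean ± SD.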
# Homo sapiens [21] = test: Drug excretion in cancer patient treated with [14C]eribulin acetate at 2 mg, iv administered as bolus infusion for 2 to 5 mins after 168 hrs by LC-MS/MS analysis; type: ADME, organism-based; details: in vivo; procedure, shortened: as §5
# [22] = Terminal half life in breast cancer patient; type: ADME, organism-based; details: human, in vivo; read-out: beta t1/2 (converted)
# [23] = Drug excretion in patient urine assessed as unchanged compound level at 0.25 to 1.4 mg/m2 administered 1 hr, iv infusion after 72 hrs; type: ADME, organism-based; details: human, read-out: Drug excretion
# [24] = Drug excretion in patient urine assessed as unchanged compound at 0.25 to 4 mg/m2 administered 1 hr, iv infusion every 21 days after 72 hrs; type: ADME, organism-based; details: human, read-out: Drug excretion
smiles,measurement,setting,value
C=C1C[C@@H]2CC[C@@]34C[C@H]5O[C@H]6[C@@H](O3)[C@H]3O[C@H](CC[C@@H]3O[C@H]6[C@H]5O4)CC(=O)C[C@@H]3[C@@H](OC)[C@@H](C[C@H](O)CN)O[C@H]3C[C@H]3O[C@@H](CC[C@@H]1O2)C[C@@H](C)C3=C.CC(=O)O,Drug excretion,[1],8.9%
same,Drug excretion,[2],81.5%
same,Drug excretion,[3],8.9%
same,Drug excretion,[4],77.6%
same,Activity,Homo sapiens [5],Non-toxic
same,Activity,Homo sapiens [6],Non-toxic
same,Cmax,Homo sapiens [7],449 ng.Eq/ml
same,beta t1/2,Homo sapiens [8],42.3 h
same,AUCt,Homo sapiens [9],568 ng.Eq.hr/ml
same,AUC,Homo sapiens [10],753 ng.Eq.hr/ml
same,Cmax/dose,Homo sapiens [11],224 ngequiv/ml/mg
same,AUCt/dose,Homo sapiens [12],269 ngequiv.hr/ml/mg
same,AUC/dose,Homo sapiens [13],357 ngequiv.hr/ml/mg
C=C1C[C@@H]2CC[C@@]34C[C@H]5O[C@H]6[C@@H](O3)[C@H]3O[C@H](CC[C@@H]3O[C@H]6[C@H]5O4)CC(=O)C[C@@H]3[C@@H](OC)[C@@H](C[C@H](O)CN)O[C@H]3C[C@H]3O[C@@H](CC[C@@H]1O2)C[C@@H](C)C3=C.CS(=O)(=O)O [ERIBULIN MESYLATE],clearance,[14],65.5 mL/min
same,CL renal,[15],5 mL/min
same,Vz/F,Homo sapiens [16],247 L
same,Cmax/dose,Homo sapiens [17],222 ng/mL/mg
same,AUCt/dose,Homo sapiens [18],301 ng·h/mL/mg
same,AUC/dose,Homo sapiens [19],328 ng·h/mL/mg
same,Drug excretion,Homo sapiens [20],68.6%
same,Drug excretion,Homo sapiens [21],68%
same,half-life,[22],36 h
same,dose excreted at 72 h,[23],5%
same,dose excreted at 72 h,[24],7%
